Where a SMILES comes first, the peptide text is derived from it. Bridges are numbered along the chain shown (N, C = ends). The star is where a group is joined. NH(β-GlcNAc) = CC(=O)N[C@@H]1[C@@H](O)[C@H](O)[C@@H](CO)O[C@H]1N*; Valol = CC(C)[C@@H](CO)N*
Legend:
[1] = biological target: T1, Somatostatin receptor type 4 (Homo sapiens, UniProt P31391); assay: Displacement of [125I]somatostatin-14 (Tyr11) from human SSTR4 expressed in African green monkey COS1 cell membranes after 2 hrs by scintillation counting method
Method in brief: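 Membranes from transiently transfected COS-1 cells (10 μg protein) incubated 2 h at room temperature in 10 mM Hepes pH 7.5 with 5 mM MgCl2, bacitracin, 0.5% BSA and ¹²⁵I-[Tyr¹¹]-somatostatin-14 (30,000 cpm), with unlabeled somatostatin-14 and test ligands at various concentrations. Bound radioactivity read by scintillation counting.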

[2] = biological target: T2, Somatostatin receptor type 5 (Homo sapiens, UniProt P35346); assay: Displacement of [125I]somatostatin-14 (Tyr11) from human SSTR5 expressed in African green monkey COS1 cell membranes after 2 hrs by scintillation counting method
Method in brief: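 SSTR-5 gene cloned into pCMV6c and transfected into COS1 cells. Membrane preparation (20 μg protein) incubated 2 h at room temperature in Na⁺-free buffer: 10 mM HEPES, 1% BSA, 5 mM MgCl2, 1 mg/ml bacitracin, pH 7.45. Contained ~10 pM [¹²⁵I-Tyr¹¹]-somatostatin-14, either alone or with somatostatin-14 and test ligands at various concentrations.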

[3] = organism: Homo sapiens; assay: Selectivity ratio of Ki for human SSTR5 to Ki for human SSTR4
[4] = organism: Homo sapiens; assay: Selectivity ratio of Ki for human SSTR4 to Ki for human SSTR5
[5] = biological target: T2, Somatostatin receptor type 5; assay: Inhibition of human SSTR5 by radioligand binding assay
[6] = biological target: T1, Somatostatin receptor type 4; assay: Inhibition of human SSTR4 by radioligand binding assay

T1 sequence (P31391 whole entry): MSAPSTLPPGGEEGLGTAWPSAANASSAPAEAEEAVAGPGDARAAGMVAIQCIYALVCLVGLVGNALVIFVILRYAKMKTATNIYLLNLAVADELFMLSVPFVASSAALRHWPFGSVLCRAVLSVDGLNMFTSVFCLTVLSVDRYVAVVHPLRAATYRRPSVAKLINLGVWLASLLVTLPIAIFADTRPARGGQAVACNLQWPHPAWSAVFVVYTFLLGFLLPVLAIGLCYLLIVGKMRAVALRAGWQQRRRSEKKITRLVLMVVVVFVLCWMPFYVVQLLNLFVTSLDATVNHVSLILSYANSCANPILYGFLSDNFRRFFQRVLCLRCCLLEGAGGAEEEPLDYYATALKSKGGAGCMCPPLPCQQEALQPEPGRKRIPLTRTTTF
T2 sequence (P35346 whole entry): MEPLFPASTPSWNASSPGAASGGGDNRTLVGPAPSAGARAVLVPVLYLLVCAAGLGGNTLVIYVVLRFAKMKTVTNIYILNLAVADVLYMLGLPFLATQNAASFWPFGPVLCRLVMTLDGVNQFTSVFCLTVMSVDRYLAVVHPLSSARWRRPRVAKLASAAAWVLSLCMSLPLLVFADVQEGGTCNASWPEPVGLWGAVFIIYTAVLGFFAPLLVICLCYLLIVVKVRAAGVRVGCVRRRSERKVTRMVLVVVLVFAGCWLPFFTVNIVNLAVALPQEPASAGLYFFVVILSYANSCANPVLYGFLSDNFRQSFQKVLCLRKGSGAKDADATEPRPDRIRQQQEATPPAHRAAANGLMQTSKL

Compound | IC50 [1] | Ki [1] | IC50 [2] | Ki [2] | Ratio Ki [3] | Ratio Ki [4] | IC50 [5] | IC50 [6]
CC(=O)N[C@@H](Cc1ccccc1)C(=O)N[C@H]1CSSC[C@@H](C(=O)N[C@H](CO)C(C)C)NC(=O)[C@H](CC(=O)O)NC(=O)[C@H](CCCCN)NC(=O)[C@H](Cc2c[nH]c3ccccc23)NC(=O)[C@H](Cc2ccccc2)NC1=O (Ac-FCFWKDC-Valol; disulfide 2-7) | 7.4 µM | 7.2 µM | 16 µM | 10 µM |  |  |  | 
CC(=O)N[C@@H]1[C@@H](O)[C@H](O)[C@@H](CO)O[C@H]1NC(=O)C[C@@H]1NC(=O)[C@H](CCCCN)NC(=O)[C@H](Cc2c[nH]c3ccccc23)NC(=O)[C@H](Cc2ccccc2)NC(=O)[C@@H](NC(=O)[C@H](Cc2ccccc2)NC(C)=O)CSSC[C@@H](C(=O)N[C@H](CO)C(C)C)NC1=O (Ac-FCFWKD(NH(β-GlcNAc))C-Valol; disulfide 2-7) | 21 µM | 20 µM | 5.2 µM | 3.4 µM |  |  |  | 
NCCCCCOC[C@@H]1[C@@H](OCc2ccccc2)[C@H](OCc2ccccc2)[C@@H](OCc2ccccc2)CN1CCc1c[nH]c2ccccc12 |  |  |  |  | 1.13 |  |  | 
CC(C)CCO[C@@H]1[C@@H](O)[C@@H](O)[C@H]2Cn3cc(nn3)COCCCCCCN(CCc3c[nH]c4ccccc34)CC[C@H]1O2 | 22 µM | 21 µM | 6.2 µM | 4.1 µM |  |  |  | 
Cc1ccc(S[C@H]2O[C@H](CO)[C@@H](O)[C@H](OC/C=C/CN)[C@@H]2NC(=O)Cc2c[nH]c3ccccc23)cc1 | 2.2 µM | 2.1 µM | 5.9 µM | 3.9 µM | 1.8 |  |  | 
NCCCCN1CCCCCOCc2cn(nn2)C[C@H]2O[C@H](CC1)[C@H](OCc1cccc3ccccc13)[C@@H](O)[C@H]2O | > 100 µM | > 100 µM | > 100 µM | > 100 µM |  |  |  | 
NCCCCC[C@@H]1[C@@H](OCc2ccccc2)[C@H](OCc2ccccc2)[C@@H](OCc2ccccc2)CN1Cc1cccc2ccccc12 |  | 1.9 µM |  | 1.3 µM |  | 1.46 |  | 
CC(=O)N[C@@H](Cc1ccccc1)C(=O)N[C@@H](C)C(=O)N[C@@H](Cc1ccccc1)C(=O)N[C@@H](Cc1c[nH]c2ccccc12)C(=O)N[C@@H](CCCCN)C(=O)N[C@@H](CC(=O)O)C(=O)N[C@@H](C)C(=O)N[C@H](CO)C(C)C (Ac-FAFWKDA-Valol) | > 100 µM | > 100 µM |  | > 100 µM |  |  |  | 
C[C@@H](O)[C@@H]1NC(=O)[C@H](CCCCN)NC(=O)[C@@H](Cc2c[nH]c3ccccc23)NC(=O)[C@H](Cc2ccccc2)NC(=O)[C@@H](NC(=O)[C@@H](Cc2ccccc2)NC(=O)CN2CCN(CC(=O)O)CCN(CC(=O)O)CCN(CC(=O)O)CC2)CSSC[C@@H](C(=O)N[C@H](CO)[C@@H](C)O)NC1=O |  |  |  |  |  |  | > 1 µM | 0.103 µM
NCCCCO[C@H]1[C@H](O)[C@H](OCc2ccccc2)COCCCc2cccc(O)c2C(=O)OC[C@@H]1NC(=O)Cc1c[nH]c2ccccc12 | 1.2 µM | 1.9 µM | 3 µM | 3.2 µM |  |  |  | 
NCCCCN1CCCCCCOCc2cn(nn2)C[C@H]2O[C@H](CC1)[C@H](OCc1cccc3ccccc13)[C@@H](O)[C@H]2O | > 100 µM | > 100 µM | > 100 µM | > 100 µM |  |  |  | 
NCCCCCOC[C@@H]1[C@@H](O)[C@H](O)[C@@H](O)CN1CCc1c[nH]c2ccccc12 |  |  |  | > 100 µM |  |  |  | 
NCCCCC[C@@H]1[C@@H](O)[C@H](O)[C@@H](O)CN1Cc1cccc2ccccc12 |  | > 100 µM |  | 23 µM |  |  |  | 
Cc1ccc(S[C@H]2O[C@H](CO)[C@@H](O)[C@H](OCCCCN)[C@@H]2NC(=O)Cc2c[nH]c3ccccc23)cc1 | 6.9 µM | 6.8 µM | 18 µM | 12 µM | 1.8 |  |  | 
CC(=O)O[C@H]1[C@H](OC(C)=O)[C@@H](CCCCCN)N(Cc2cccc3ccccc23)C[C@@H]1OC(C)=O |  | 5.4 µM |  | 5.1 µM |  | 1.05 |  | 
NCCCCO[C@@H]1[C@@H](O)[C@H](CO)OC(O)[C@@H]1NC(=O)Cc1c[nH]c2ccccc12 (stereo not given in full) |  | > 100 µM |  | > 100 µM |  |  |  | 
NC/C=C/CO[C@H]1[C@H](O)[C@H](OCc2ccccc2)COC/C=C/c2cccc(O)c2C(=O)OC[C@@H]1NC(=O)Cc1c[nH]c2ccccc12 | 0.59 µM | 0.58 µM | 1.6 µM | 1.1 µM |  |  |  | 
